Source: PubChem BioAssay
A selection: hits, their analogues and other compounds. The true share with any hit is near 2.7%.
OXTR ag: human OXTR agonism | P30559 | CHO-OTR cells, Fluo-8 calcium fluorescence; normalized: DMSO 0%, oxytocin 100% | activation, % at 3 µM | 320,000 compounds, 0.32% hits | AID 2435;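 active means activation above the mean of all tested compounds plus 3 SD, cutoff set per screening run, cut at about 20% in these data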;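 further: peak over basal fluorescence ratio from a 100 s FLIPR kinetic read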
V1aR counter: counter-screen for oxytocin receptor agonists: human V1a receptor agonists; activation, % at 3 µM; AID 2797; 320,000 compounds, 0.25% hits; CHO-V1R cells, Fluo-8 calcium fluorescence, agonist mode; 0% DMSO, 100% 3 nM vasopressin; P37288;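 active means activation above the mean activation of all tested compounds plus 3 SD, per screening run, cut at about 20% in these data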;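 further: signal is peak over basal fluorescence ratio across a 100 second FLIPR read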
Target sequence (P37288 whole entry, looked up): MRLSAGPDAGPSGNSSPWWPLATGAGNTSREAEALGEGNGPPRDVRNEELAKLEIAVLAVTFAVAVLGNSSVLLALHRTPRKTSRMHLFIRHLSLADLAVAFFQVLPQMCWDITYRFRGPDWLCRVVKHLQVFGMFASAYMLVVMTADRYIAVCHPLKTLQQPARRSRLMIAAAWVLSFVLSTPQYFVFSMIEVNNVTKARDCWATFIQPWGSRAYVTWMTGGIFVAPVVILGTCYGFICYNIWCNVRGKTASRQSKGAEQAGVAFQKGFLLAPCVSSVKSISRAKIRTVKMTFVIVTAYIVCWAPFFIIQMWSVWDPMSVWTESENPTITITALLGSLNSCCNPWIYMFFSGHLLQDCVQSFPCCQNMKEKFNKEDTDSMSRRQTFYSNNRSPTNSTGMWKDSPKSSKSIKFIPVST
OX1R antag-1: OX1R (human) antagonism; O43613; inhibition, % at 6.6 µM; 330,000 compounds, 1.8% hits; OX1R-expressing cells, FRET antagonist read-out; in the data active means inhibition mostly above about 38%, no sharp cut-off; inactive means mostly below about 40%
OX1R antag-2: blocks the human orexin 1 receptor. CHO/OX1R cells, Fluo-8 calcium fluorescence, orexin A. inhibition, % at 5 µM. 330,000 compounds, 0.43% hits. AID 434989;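 active means inhibition above its plate's threshold, mean inhibition of all tested compounds on the plate plus 3 SD, cut at about 37% in these data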
CHO parental Ca: signal in parental CHO cells, OX1R antagonist counter-screen; 330,000 compounds, 0.63% hits; parental CHO-K1, ATP-induced calcium, Fluo-8 fluorescence; inhibition, % at 5.6 µM;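 active means inhibition above that plate's mean sample inhibition plus 3 SD, cut at about 26% in these data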
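material = parental CHO cells | also added = ATP as calcium-mobilizing challenge | dosing = single point at 5.6 µM | detection = intracellular calcium via Fluo-8 no-wash fluorescent dye | read-out = % inhibition | benchmarks = low control ATP plus DMSO, high control DMSO only | repeats = one well per compound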
OXTR potentiator: potentiates the human oxytocin receptor response. P30559. CHO-OTR cells, Fluo-8 calcium fluorescence, potentiator mode; 0% = oxytocin EC15, 100% = EC100. activation, % at 3 µM. 320,000 compounds, 0.061% hits. AID 2445;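 active means activation above that plate's cutoff, the mean activation of tested compounds plus 3 SD, cut at about 6.6% in these data, passing the limit was not always enough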
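assay system = CHO-OTR cells, human receptor | schedule = compound 6 min at room temperature before oxytocin, 100 s read | detection = Fluo-8 intracellular calcium fluorescence, ex 470-495, em 515-575 nm | evaluation = normalized max/min fluorescence ratio, % activation | control set = EC15 oxytocin alone as 0%, 75 nM oxytocin (EC100) as 100%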
Of the large screens only hits and unclear results are named; the others gave an inactive call.

C(=N\Nc1nc2ccccc2s1)/c1ccc2c(c1)OCO2	OX1R antag-1 75
Cc1cccn2c(=O)c3cc(C(=O)NCc4ccco4)c(=N)n(C4CCCCC4)c3nc12	none
O=C1Nc2ccccc2/C1=N\N=C\c1ccc(O)c(O)c1	none
COc1cc(C(=S)N2CCOCC2)cc(OC)c1OC(=O)c1ccccc1[N+](=O)[O-]	OX1R antag-1 34
Cc1nnc(NC(=O)c2ccc(Br)o2)s1	none
O=C(CSc1nnc2ccccn12)NC(=O)c1cccc([N+](=O)[O-])c1	OX1R antag-1 43
FC(F)(F)c1nc(N2CCCC2)ncc1-c1nnnn1-c1ccccc1	CHO parental Ca 39.6
C=CCNC(=S)N/N=C(\C)c1ccccn1	CHO parental Ca 29.3
CC(C)Cn1c(N)c(C(=O)COC(=O)CC23CC4CC(CC(C4)C2)C3)c(=O)n(C)c1=O	OX1R antag-2 71, CHO parental Ca 61
NC(N)=N/N=C/c1ccc(OS(=O)(=O)c2ccccc2)cc1	none
O=C(C1CCCN1S(=O)(=O)c1cccc2nsnc12)N1CCCCC1 (stereo unspecified)	none
Cc1cc(C)cc(OCC(=O)OCC(=O)c2ccc3c(c2)NC(=O)CO3)c1	CHO parental Ca 38.3
Cc1cc(C)cc(NC(=O)COC(=O)CN=C2NS(=O)(=O)c3ccccc32)c1	none
COc1cc(NC(=O)c2cc3ccccc3cc2O)c(OC)cc1Cl	OX1R antag-1 34.1, CHO parental Ca 36.3
Cc1cc(C(=O)COC(=O)c2ccccc2O)c(C)n1CC1CCCO1 (stereo unspecified)	none
CCCSc1nc(C)cc(C)c1S(=O)(=O)c1ccccc1C	OX1R antag-2 54
COc1cccc(-c2nc(CS(=O)(=O)CC(=O)Nc3c(C)cccc3C)c(C)o2)c1	none
Cc1ccc(S(=O)(=O)Nc2cccc(C(=O)NC3CCN(Cc4ccccc4)CC3)c2)cc1F	none
O=C(COC(=O)/C=C/c1cccc(C(F)(F)F)c1)NCc1cccs1	CHO parental Ca 36.1
CC1=CC(=O)C=C(C)C1=NOC(=O)/C=C\c1ccccc1	none
Cc1ccccc1OCC(O)Cn1c(=N)n(Cc2ccccc2)c2ccccc21 (stereo unspecified)	CHO parental Ca 39
Cn1nccc1-c1cc(Cl)cc(Cl)c1O	none
COc1ccc(-c2nc(CS(=O)(=O)CC(=O)Nc3cccc(C(C)=O)c3)c(C)o2)cc1	none
O=C(COC(=O)c1ccc([N+](=O)[O-])o1)NC1CCCC1	none
NC(=O)c1ccc(NCc2ccco2)c([N+](=O)[O-])c1	OX1R antag-1 128.4
O=C(OCC(=O)N1CCOCC1)c1cc(=O)[nH]c2ccccc12	OX1R antag-1 35.3
O=C(Nc1ccc([N+](=O)[O-])cc1)Nc1cnccn1	OX1R antag-1 67
O=C(Cc1ccsc1)NNC(=O)c1ccccc1O	none
O=C(O)C(Cc1c[nH]c2ccccc12)NS(=O)(=O)c1cccc2nsnc12 (stereo unspecified)	OX1R antag-1 61.0
COc1ccc(NC(=O)COC(=O)C2CCN(C(=O)c3ccc(Cl)cc3)CC2)c([N+](=O)[O-])c1	OX1R antag-1 38
COc1ccc(N2CCN(C(=O)c3ccc(CS(=O)(=O)c4ccc(OC)cc4)o3)CC2)cc1	none
CC(=O)NC(c1cc(Cl)c2ccccc2c1O)C(C)C (stereo unspecified)	OX1R antag-1 40
Cc1ccc(NC(=O)c2c(C(F)(F)F)nn(C)c2SCc2cccc(C(F)(F)F)c2)cc1C	CHO parental Ca 67.4
Cc1ccnc(Nc2nc(-c3c(C)nc4sccn34)cs2)c1	OX1R antag-1 55
O=C(NCc1cccc(F)c1)c1cccc2c1C(=O)c1ccc(N3CCCC3)cc1S2(=O)=O	OXTR ag 20, V1aR counter 26
O=C(NCC1CCCO1)c1cc2nc(-c3ccco3)cc(C(F)(F)Cl)n2n1 (stereo unspecified)	none
CCOCCCn1c(=NC(C)=O)c(C#N)cc2c(=O)n3ccccc3nc21	OX1R antag-1 40
